# HUVEC prolif 384: blocks proliferation of human endothelial cells. HUVEC proliferation, CellTiter-Glo luminescence, 72 h; stronger effect = lower value. 1.1% of 86,000 active. viability, % at 10 µM (by protocol);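 active means viability at or below 30%; inactive means viability above 30%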;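 further: 100% = median luminescence of DMSO-only cell control wells on each plate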
# bCat KO growth: beta-catenin-lacking colon tumor cell growth suppression; HCT116 beta-catenin knockout viability, CellTiter-Glo, 60 h; stronger effect = lower value; viability, % at 10 µM; 1.5% of 140,000 active; AID 818;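 active means viability at or under a set limit, the compound median less 4 SD, cut at about 6% in these data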;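 further: 0% = Hyamine 1622 control at 20 µM and 100% = untreated cell control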
# PTEN del growth: PTEN-deleted cell growth suppression; HCT116 PTEN-null viability, CellTiter-Glo, 60 h; stronger effect = lower value; viability, % at 10 µM; 1.2% of 140,000 active;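 active means viability at or below a set limit, 4 SD under the median of all tested compounds, cut at about 3.7% in these data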;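 further: PTEN knockout HCT116 line with beta catenin targeted HCT116 as companion control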
# Lung fibro prol: blocks proliferation of human lung fibroblasts | LL 47 human lung fibroblast viability, ATP luminescence; stronger effect = lower value | viability, % at 10 µM | 1.1% of 85,000 active | AID 719;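 active means viability at or below 50% in the single dose screen; inactive means viability above 50%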;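 further: compound exposure lasted 72 h before the ATP readout; 100% = median luminescence of untreated cell-only wells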
#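 Assay system: human lung fibroblast line LL 47, low passage. Input: 1,150 fibroblasts seeded per well. Times: overnight cell rest, 72 h compound treatment at 37 °C. Evaluation: % viability of median cell-only signal. Technique: luminescent ATP detection, CellTiter-Glo. Control set: cell-only wells, no compound.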
# H69AR growth 86K: growth inhibitors of human H69AR lung tumor cells; H69AR lung tumor viability, ATP luminescence, 72 h; stronger effect = lower value; viability, % at 10 µM; 6% of 85,000 active;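 active means viability at or below 40%; inactive means viability above 40%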;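 further: multidrug resistant small cell line overexpressing MRP-1 efflux transporter; 100% = mean luminescence of untreated control wells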
# * = called active by the depositor; / = no result shown. The full list was thinned out, with hits kept by preference.
SMILES,HUVEC prolif 384,bCat KO growth,PTEN del growth,Lung fibro prol,H69AR growth 86K
O=C(CN1CCCC(O)C1)N1c2ccccc2Sc2ccc(C(F)(F)F)cc21 (centres undefined),97,94,91,95,109
Cc1ccccc1NC(=O)Cn1c(NCC(C)O)nc2ccccc21 (centres undefined),/,88,78,/,/
Cc1cccc(N2CCN(C(=O)c3cc4n(n3)C(C(F)(F)F)CC(c3ccco3)N4)CC2)c1C (centres undefined),/,2.2*,3.5*,/,/
CC(C)(C)C1CC=C2C(C#N)=C(N)C(C#N)(C#N)C(c3cccs3)C2C1 (centres undefined),2.1*,/,/,88,65
COc1ccc(CCn2c(N)c(C(=O)NCc3ccco3)c3nc4ccccc4nc32)cc1OC,80,35,25,111,24*
N#Cc1c(-n2ccnc2)cccc1-n1ccnc1,/,96,90,/,/
CC(C)(C)N1C(=O)Cc2c1nc(N)c1c(N)nc(N3CCCCC3CO)c(C#N)c21 (centres undefined),74,74,86,88,20*
CCOc1cc(/C=N/NC(=O)C(C)Sc2ccccn2)ccc1O (centres undefined),/,100,94,/,/
Cc1nn(-c2ccccc2)c2sc(C(=O)N(CC(=O)NC3CCCC3)Cc3ccco3)cc12,54,68,37,53,26*
Cc1cccc(C(=O)N2CCC(Cc3ccccc3)CC2)c1[N+](=O)[O-],/,62,78,/,/
COc1ccc(S(=O)(=O)NCCc2csc(-c3cccnc3)n2)cc1,105,96,100,102,95
O=C(CSc1nc(-c2ccccc2)c(-c2ccccc2)[nH]1)NCc1ccco1,46,42,35,83,92
COc1cc(-c2nnc3sc(-c4ccncc4)nn23)cc(OC)c1OC,74,/,/,99,61
COc1cc(CN2CCN(c3cccc(Cl)c3)CC2)cc(OC)c1OC,59,32,27,66,26*
N#C/C(=C\c1ccc(Sc2ccc(Cl)cc2)o1)c1nc2ccccc2[nH]1,/,53,34,/,/
Cc1cccc(C(=O)n2c(=S)nc3ccccn32)c1,94,70,71,97,78
O=C(CNC(=O)C(c1ccccc1)c1ccccc1)OCC(=O)c1cccs1,/,96,109,/,/
O=C1C(=O)c2c(C(=O)c3ccccc3)coc2-c2ccccc21,3.2*,1.8*,1.5*,36*,0.5*
O=C(CCc1ccccc1)Nc1ccc2c(c1)OCCO2,90,98,102,95,86
Cc1ccc2[nH]c(=O)c(C3C(C#N)=C(N)Oc4c3ccc3cccnc43)cc2c1 (centres undefined),4.9*,10,8,69,10*
Cc1cccc(NC(=O)COC(=O)Cc2cccc(C(F)(F)F)c2)c1C,/,95,95,/,/
CCCN1C(=O)/C(=N\OCC(=O)Nc2ccc(C(C)C)cc2)c2ccccc21,/,93,87,/,/
COc1ccc(-c2cnnc(N/N=C/c3ccc(O)c(OC)c3)n2)cc1,/,34,34,/,/
CCOC(=O)c1nc2ccccc2nc1C,/,91,104,/,/
N#CC(=C1N=c2ccccc2=N1)c1c(O)[nH]c2ccccc12,/,87,84,/,/
SMILES,HUVEC prolif 384,bCat KO growth,PTEN del growth,Lung fibro prol,H69AR growth 86K
COc1ccccc1-c1nnc2n1N=C(c1ccc(O)c(O)c1)CS2,51,20,15,38*,21*
COc1ccc(-c2cc(-c3ccccc3O)[nH]n2)cc1OC,52,57,52,79,59
CCN1CCN(c2ccc(NC(=O)CCc3c(C)nc4c(-c5ccccc5)c(C)nn4c3C)cc2)CC1,/,0.9*,1.9*,/,/
Cc1nc2c(-c3ccccc3)c(C)nn2c(C)c1CCC(=O)NCc1ccco1,93,95,103,93,66
CC(=O)NC(c1ccco1)c1ccc2cccnc2c1O (centres undefined),4.6*,5.1*,6,2.2*,43
Cn1c(Cc2cccs2)nnc1SCC(=O)N1CCCc2ccccc21,84,102,104,101,92
CC1CCc2c(sc3nc(SCc4nc(-c5ccccc5)no4)n(C)c(=O)c23)C1 (centres undefined),108,/,/,90,77
CC(C)(C)NS(=O)(=O)c1ccc2nc(NC(=O)Cc3cccs3)sc2c1,48,65,55,65,28*
O=C1CC(c2ccc(Cl)cc2)CC(O)=C1C=NCc1ccc(Cl)c(Cl)c1 (centres undefined),/,100,99,/,/
CCCSc1nnc(Cn2c(=O)sc3ccccc32)n1C,99,91,103,100,96
COc1cc(C)c(Cl)cc1S(=O)(=O)n1cnc2ccccc21,87,96,103,93,40*
CCOc1cc(/C=C(\C#N)c2[nH]nc(N)c2C#N)ccc1O,64,79,84,82,37*
C(=C\c1ccccc1)/CSc1nnc(-c2ccccc2)n1Cc1ccco1,43,10,12,47*,18*
COc1ccc(CN2C(=O)C(O)(CC(=O)c3ccc4c(c3)OCO4)c3ccccc32)cc1OC (centres undefined),105,49,28,105,28*
CCN(CC)C(=O)CSc1nnc(-c2ccccc2)c(-c2ccccc2)n1,/,90,88,/,/
O=C(Cn1cnc2sc(-c3ccccc3)cc2c1=O)NCc1ccccc1,51,2.1*,2.2*,65,22*
O=[N+]([O-])c1ccc(Sc2cccc3cccnc23)c([N+](=O)[O-])c1,50,1.6*,2.2*,4.2*,1.6*
CC1(C)Cc2c(C#N)c(SCC(=O)c3ccccc3)nc(N3CCOCC3)c2CO1,66,77,74,48*,48
C=C(C)COc1ccc(-c2[nH]ncc2-c2ccccc2OC)c(O)c1,32,53,44,64,6.0*
CCC(C)NC(=O)CCSc1ccc(C)cc1 (centres undefined),/,95,90,/,/
CCC(c1nnnn1C1CCCCC1)N(Cc1ccco1)Cc1cc2ccc(OC)cc2[nH]c1=O (centres undefined),53,3.0*,18,93,15*
Cc1c(Cl)ccc2c1NC(=O)[C@]21N[C@@H](Cc2ccccc2)[C@H]2C(=O)N(c3ccc(F)cc3)C(=O)[C@H]21,67,52,43,89,19*
COc1ccccc1Nc1nc(N)nc(CSC(=S)N2CC(C)CC(C)C2)n1 (centres undefined),/,66,67,/,/
N#Cc1c(-c2cccc(F)c2)cc(-c2ccccc2)nc1Br,/,49,56,/,/
CCCCCC(=O)N/N=C(\C)c1ccc(N2CCCCC2)cc1,/,96,87,/,/
CC(C)(C)NC(=O)CN(C(=O)Cn1nnc(-c2ccc(Cl)cc2)n1)C1CCN(Cc2ccccc2)CC1,30,1.6*,28,91,46
Cc1ccccc1NC(=O)c1c(C)nn(-c2ccccc2)c1Cl,/,85,85,/,/
CCOC(=O)c1nn(-c2ccccc2C)c2nc(-c3ccc(Cl)cc3)c(C#N)c(=O)n12,/,1.7*,2.1*,/,/

# Compound activity deposited in PubChem BioAssay by SRMLSC.
